The record followed here is ChEMBL document CHEMBL1122079, “Tryptophan analogues. 1. Synthesis and antihypertensive activity of positional isomers” (1982).

Assay [1] relates to Felis catus. The assay is described as follows: Change in blood pressure in normotensive anesthetized cat. Type of assay: functional. In a few lines: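 Normotensive cats of either sex (2-4 kg) anesthetized with α-chloralose (80 mg/kg iv). Trachea, femoral artery and jugular vein cannulated. Compound given iv at 10 mg/kg, with 1 mg/kg iv used in one case. Mean blood pressure recorded by pressure transducer before and 30 min after dosing, reported as decrease in mmHg.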

Assay [2] has as its system Rattus norvegicus. The assay is described as follows: Antihypertensive activity in renal hypertensive rats 4 hr after oral administration (10 mg/Kg). In kind it is functional. In a few lines:
(§1)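 Renal hypertensive rats (5 or 10 per group), 10 mg/kg given orally. Systolic pressure measured indirectly by tail occluding cuff with pulse sensor, once before dosing as control and again at 1, 2, 4, 6 and 8 h. Values are changes in mean systolic pressure from control (mmHg). Significance of control vs posttreatment assessed by Wilcoxon's signed rank test (p < 0.05).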

Assay [3] deals with Rattus norvegicus. Put plainly: Antihypertensive activity in renal hypertensive rats 8 hr after oral administration (10 mg/Kg). In kind it is functional. In a few lines:
as §1

Assay [4] deals with Felis catus. Put plainly: Control blood pressure in normotensive anesthetized cat at dose 10 mg/Kg iv.
Assay [5] concerns Rattus norvegicus. The assay is described as follows: Antihypertensive activity in renal hypertensive rats 6 hr after oral administration (10 mg/Kg). In kind it is functional. In short, it runs like this: as §1
Assay [6] concerns Rattus norvegicus. Put plainly: Antihypertensive activity in renal hypertensive rats 1 hr after oral administration (10 mg/Kg). In kind it is functional. In short, it runs like this:
as §1

Assay [7] deals with Rattus norvegicus. Put plainly: Antihypertensive activity in renal hypertensive rats 2 hr after oral administration (10 mg/Kg). In kind it is functional. In a few lines: as §1

As for `Cl.NCC(C(=O)O)c1c[nH]c2ccc(Br)cc12` (stereo unspecified), the BP in assay [1] is listed as -15 mmHg; in assay [2] it was 0 mmHg; in assay [3] it was 0 mmHg; in assay [5], 5 mmHg; in assay [6], -12 mmHg; in assay [7], -5 mmHg. Besides, the “control BP” value in assay [4] came to 115 mmHg.

As for `COc1ccc2[nH]cc(C(CN)C(=O)OC(C)C)c2c1.Cl` (stereo unspecified), the BP in assay [1] is on record as -48 mmHg; in assay [2], 13 mmHg; in assay [3] it was 13 mmHg; in assay [5] it was 7 mmHg; in assay [6], 7 mmHg; in assay [7] it was -1 mmHg. In assay [4], the “control BP” value turned out to be 181 mmHg.

`NC(Cc1c[nH]c2ccc(O)cc12)C(=O)O` (stereo unspecified): the BP was -24 mmHg in assay [1]; 0 mmHg in assay [2]; -1 mmHg in assay [3]; 6 mmHg in assay [5]; -9 mmHg in assay [6]; -5 mmHg in assay [7]. Besides, in assay [4], the “control BP” value is listed as 162 mmHg.
